Assay results as given in ChEMBL document CHEMBL1148491, “Synthesis and pharmacological characterization of nicotinic acetylcholine receptor properties of (+)- and (-)-pyrido-[3,4-b]homotropanes” (J Med Chem, 2006).
Activity calls are given as the source filed them. No cut-off for these calls is given here.

What was measured:
Mus musculus [1] = test: Antinociceptive activity in sc dosed mouse by hot plate assay after 5 mins
Mus musculus [2] = species on record: Mus musculus; test: Spontaneous activity in mouse; type: functional
How it was run: (§1)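 Mice placed in individual photocell activity cages 5 min after sc injection (0.9% saline vehicle). Photocell beam interruptions were counted over the next 10 min.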

Mus musculus [3] = species on record: Mus musculus; test: Antinociceptive activity in mouse by tail flick assay
Mus musculus [4] = species on record: Mus musculus; test: Hypothermia in mouse; type: functional
How it was run: (§2)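 Rectal temperature in mice measured by thermistor probe inserted 24 mm, read just before and at several times after sc injection (saline vehicle). Readout is the before-after difference for each mouse; ambient temperature 21-24 °C.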

Mus musculus [5] = species on record: Mus musculus; test: Antagonist effect on nicotine-induced antinociceptive activity in mouse by hot plate assay; type: functional
Mus musculus [6] = species on record: Mus musculus; test: Antagonist effect against nicotine-induced antinociceptive activity in mouse by tail flick assay; type: functional
[7] = target: Neuronal acetylcholine receptor; alpha4/beta2 (Rattus norvegicus, UniProt P09483+P12390); test: Displacement of [3H]epibatidine from alpha-4-beta-2 nACHR in rat cerebral cortex; type: tissue-based
Rattus norvegicus [8] = test: Antagonist activity on nicotine discrimination in rat at 3 mg/kg by lever press assay; type: functional; set-up: scale not given: the % may be the effect or the level left
How it was run: (§3)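 Pretreatment with the test dose sc was followed 10 min later by 0.4 mg/kg (-)-nicotine, then a 15-min test session. Readouts: % nicotine-lever responding and response rate.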

Mus musculus [9] = test: Antinociceptive activity in mouse by hot plate assay at 10 mg/kg, sc after 5 mins; type: functional; details: route subcutaneous
How it was run: (§4)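 Mouse hot-plate at 55.0 °C in a 10-cm glass cylinder. Two control latencies were taken ≥10 min apart (normal 8-12 s), scored by jumping or paw licking. Mice were tested 5 min after sc injection. Response given as %MPE = (test - control)/(maximum - control) × 100.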

Mus musculus [10] = test: Antinociceptive activity in mouse by tail flick assay at 10 mg/kg; type: functional
How it was run: (§5)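 Mouse tail-flick: tail exposed to a heat lamp and flick latency recorded. A control latency (2-4 s) was taken before treatment and a test latency after drug. Response given as %MPE = (test - control)/(maximum - control) × 100. ED50 with 95% confidence limits from unweighted least-squares linear regression.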

Rattus norvegicus [11] = test: Agonist activity on nicotine discrimination in rat at 3 mg/kg by lever press assay; type: functional
How it was run: (§6)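 Substitution tests were 15-min sessions starting 10 min after sc injection, with either lever reinforced. A rat was tested only if it made ≥80% injection-appropriate responses on the prior training day. Readouts: % nicotine-lever responding and response rate.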

Mus musculus [12] = test: Antinociceptive activity in mouse by hot plate assay at 1 mg/kg, sc after 5 mins; type: functional; details: route subcutaneous; how it was run: as §4
Mus musculus [13] = test: Antinociceptive activity in mouse by tail flick assay at 1 mg/kg; type: functional; how it was run: as §5
Mus musculus [14] = test: Spontaneous activity in mouse at 5 mg/kg; type: functional; how it was run: as §1
[15] = target: Neuronal acetylcholine receptor subunit alpha-7 (Homo sapiens) (UniProt P36544); test: Displacement of [125I]iodoMLA from alpha-7 nACHR at 10 uM; details: Rattus norvegicus
Mus musculus [16] = test: Hypothermia in mouse at 5 mg/kg; type: functional, organism-based; set-up: dose 5 mg/kg; how it was run: as §2
[17] = target: T1, Neuronal acetylcholine receptor; alpha3/beta4 (Rattus norvegicus) (UniProt P04757+P12392); test: Antagonist activity at rat alpha-3-beta-4 nACHR in HEK293 cells by patch-clamp assay at 10 uM; type: functional, cell-based; set-up: scale not given: the % may be the effect or the level left
[18] = target: T1, Neuronal acetylcholine receptor; alpha3/beta4 (Rattus norvegicus); test: Agonist activity at rat alpha3beta4 nACHR in HEK293 cells by patch-clamp assay at 10 uM; type: functional, cell-based
[19] = target: T2, Neuronal acetylcholine receptor; alpha4/beta2 (Homo sapiens, UniProt P17787+P43681); test: Antagonist activity at human alpha-4-beta-2 nACHR in SH-EP1 cells by patch-clamp assay at 10 uM; type: functional, cell-based; set-up: scale not given: the % may be the effect or the level left
[20] = target: T2, Neuronal acetylcholine receptor; alpha4/beta2; test: Agonist activity at human alpha-4-beta-2 nACHR in SH-EP1 cells by patch-clamp assay at 10 uM; type: functional, cell-based
Mus musculus [21] = test: Antinociceptive activity in mouse by tail flick assay at 10 ug administered intrathecally; type: functional, organism-based
How it was run: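 Tail-flick latency to a heat lamp in mice after intrathecal injection of 10 µg/mouse.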

Rattus norvegicus [22] = test: Agonist activity on nicotine discrimination in rat at 0.56 mg/kg by lever press assay; type: functional; how it was run: as §6
Rattus norvegicus [23] = test: Antagonist activity on nicotine discrimination in rat at 0.3 mg/kg by lever press assay; type: functional; set-up: scale not given: the % may be the effect or the level left; how it was run: as §3
Mus musculus [24] = test: Antagonist effect on nicotine-induced hypothermia in mouse at […]; type: functional; set-up: scale not given: the % may be the effect or the level left
Mus musculus [25] = test: Antagonist effect on nicotine-induced antinociceptive activity in mouse by hot plate assay at […]; type: functional; set-up: scale not given: the % may be the effect or the level left
[26] = target: T2, Neuronal acetylcholine receptor; alpha4/beta2; test: Intrinsic activity at human alpha-4-beta-2 nACHR in SH-EP1 cells relative to ACh; type: functional, cell-based
Mus musculus [27] = test: Antagonist effect on nicotine-induced antinociceptive activity in mouse by tail flick assay at […]; type: functional; set-up: scale not given: the % may be the effect or the level left
[28] = target: T2, Neuronal acetylcholine receptor; alpha4/beta2; test: Activity at human alpha-4-beta-2 nACHR assessed as inhibition of ACh-induced current in SH-EP1 cells at 40 uM; type: functional, cell-based; set-up: scale not given: the % may be the effect or the level left

Sequence of Neuronal acetylcholine receptor; alpha4/beta2 (Rattus norvegicus, UniProt P09483+P12390) (P09483 whole entry): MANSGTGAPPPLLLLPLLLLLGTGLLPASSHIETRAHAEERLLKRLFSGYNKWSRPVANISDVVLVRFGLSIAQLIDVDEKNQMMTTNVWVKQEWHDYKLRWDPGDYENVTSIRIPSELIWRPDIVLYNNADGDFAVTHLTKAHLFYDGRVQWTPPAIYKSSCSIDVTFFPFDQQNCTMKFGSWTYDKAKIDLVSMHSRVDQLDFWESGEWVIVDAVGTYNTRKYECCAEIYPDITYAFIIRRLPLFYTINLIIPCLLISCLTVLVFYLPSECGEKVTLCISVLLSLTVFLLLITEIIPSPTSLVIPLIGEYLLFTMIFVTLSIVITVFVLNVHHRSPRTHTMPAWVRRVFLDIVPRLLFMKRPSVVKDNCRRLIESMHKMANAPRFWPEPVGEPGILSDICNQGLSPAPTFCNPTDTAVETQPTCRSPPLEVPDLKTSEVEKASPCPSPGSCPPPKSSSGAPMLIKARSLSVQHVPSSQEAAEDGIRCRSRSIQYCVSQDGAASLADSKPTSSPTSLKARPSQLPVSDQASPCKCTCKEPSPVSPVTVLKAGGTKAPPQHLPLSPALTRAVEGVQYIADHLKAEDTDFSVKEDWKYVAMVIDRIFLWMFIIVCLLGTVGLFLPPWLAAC
Sequence of Neuronal acetylcholine receptor; alpha4/beta2 (Rattus norvegicus, UniProt P09483+P12390) (P12390 whole entry): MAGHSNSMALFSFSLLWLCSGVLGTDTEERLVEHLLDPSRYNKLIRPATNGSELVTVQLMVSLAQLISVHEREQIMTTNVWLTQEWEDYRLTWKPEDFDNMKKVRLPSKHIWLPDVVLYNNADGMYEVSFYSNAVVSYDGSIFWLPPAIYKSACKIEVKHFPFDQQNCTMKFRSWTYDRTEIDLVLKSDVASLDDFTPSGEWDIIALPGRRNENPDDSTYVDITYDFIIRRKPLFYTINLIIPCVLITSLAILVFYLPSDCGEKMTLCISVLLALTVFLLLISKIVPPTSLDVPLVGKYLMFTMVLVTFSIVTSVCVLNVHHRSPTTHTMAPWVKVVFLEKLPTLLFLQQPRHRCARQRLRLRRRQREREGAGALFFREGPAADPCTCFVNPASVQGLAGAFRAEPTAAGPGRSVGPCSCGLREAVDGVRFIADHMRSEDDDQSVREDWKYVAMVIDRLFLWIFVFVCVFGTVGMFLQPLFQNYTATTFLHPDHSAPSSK
Sequence of Neuronal acetylcholine receptor subunit alpha-7 (Homo sapiens) (P36544 whole entry): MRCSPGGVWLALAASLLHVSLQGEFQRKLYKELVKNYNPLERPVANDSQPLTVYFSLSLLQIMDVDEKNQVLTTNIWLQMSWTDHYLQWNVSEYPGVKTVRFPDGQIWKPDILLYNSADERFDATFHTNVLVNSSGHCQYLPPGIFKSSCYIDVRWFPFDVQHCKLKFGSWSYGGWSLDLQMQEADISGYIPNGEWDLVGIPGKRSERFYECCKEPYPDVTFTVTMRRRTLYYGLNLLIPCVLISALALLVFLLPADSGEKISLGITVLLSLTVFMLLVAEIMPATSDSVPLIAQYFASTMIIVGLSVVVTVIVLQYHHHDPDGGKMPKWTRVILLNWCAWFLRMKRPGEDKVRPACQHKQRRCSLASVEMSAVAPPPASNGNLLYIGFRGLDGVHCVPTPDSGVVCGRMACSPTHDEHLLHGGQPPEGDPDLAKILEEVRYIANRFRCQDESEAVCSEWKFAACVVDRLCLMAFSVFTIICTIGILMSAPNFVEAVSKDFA
T2 sequence (P17787 whole entry): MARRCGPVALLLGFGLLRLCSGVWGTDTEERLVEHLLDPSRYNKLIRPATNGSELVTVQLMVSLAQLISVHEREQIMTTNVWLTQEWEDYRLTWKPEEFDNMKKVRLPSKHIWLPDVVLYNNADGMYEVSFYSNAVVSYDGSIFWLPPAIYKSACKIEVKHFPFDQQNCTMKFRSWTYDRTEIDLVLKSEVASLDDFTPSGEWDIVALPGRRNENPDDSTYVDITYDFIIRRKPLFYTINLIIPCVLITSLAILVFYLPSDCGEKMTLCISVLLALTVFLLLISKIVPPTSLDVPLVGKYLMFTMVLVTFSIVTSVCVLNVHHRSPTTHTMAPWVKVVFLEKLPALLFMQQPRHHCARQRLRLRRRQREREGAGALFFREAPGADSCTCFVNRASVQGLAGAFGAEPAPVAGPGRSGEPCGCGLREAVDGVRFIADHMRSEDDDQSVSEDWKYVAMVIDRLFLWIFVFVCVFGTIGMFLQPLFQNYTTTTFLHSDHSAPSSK
T2 sequence (P43681 whole entry): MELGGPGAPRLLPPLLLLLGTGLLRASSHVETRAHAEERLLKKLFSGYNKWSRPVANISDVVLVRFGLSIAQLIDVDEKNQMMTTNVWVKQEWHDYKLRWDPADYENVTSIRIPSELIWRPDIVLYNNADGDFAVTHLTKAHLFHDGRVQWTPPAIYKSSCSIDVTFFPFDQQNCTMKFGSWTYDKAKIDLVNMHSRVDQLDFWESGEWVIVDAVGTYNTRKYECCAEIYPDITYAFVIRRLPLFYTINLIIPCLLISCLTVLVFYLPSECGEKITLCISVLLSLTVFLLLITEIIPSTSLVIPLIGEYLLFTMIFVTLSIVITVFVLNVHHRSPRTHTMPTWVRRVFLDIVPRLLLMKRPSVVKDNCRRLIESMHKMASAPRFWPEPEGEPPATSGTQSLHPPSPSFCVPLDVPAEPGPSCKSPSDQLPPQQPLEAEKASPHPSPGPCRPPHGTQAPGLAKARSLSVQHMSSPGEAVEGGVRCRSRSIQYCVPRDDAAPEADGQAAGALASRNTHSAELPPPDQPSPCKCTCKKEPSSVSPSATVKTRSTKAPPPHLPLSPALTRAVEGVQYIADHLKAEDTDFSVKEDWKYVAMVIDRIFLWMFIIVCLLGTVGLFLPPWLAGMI

Compound: CN1CCC[C@H]1c1cccnc1 [NICOTINE]
- ED50 (Mus musculus [1]): 650 µg/kg
- ED50 (Mus musculus [2]; Mus musculus, read-out: ED50): 500 µg/kg
- ED50 (Mus musculus [3]): 1300 µg/kg
- ED50 (Mus musculus [4]; Mus musculus, read-out: ED50): 1000 µg/kg

Compound: c1cc2c(cn1)C1CCC(CC2)N1 (racemic)
- AD50 (Mus musculus [5]): 1000 µg/kg
- AD50 (Mus musculus [6]): 5 µg/kg
- ED50 (Mus musculus [2]; Mus musculus, read-out: ED50): 2600 µg/kg
- Ki [7]: 6.1 nM
- Activity (Rattus norvegicus [8]): 84%
- Activity (Mus musculus [9]): 2%
- Activity (Mus musculus [10]): 12%
- Activity (Rattus norvegicus [11]): 17%
- ED50 (Mus musculus [4]; Mus musculus, read-out: ED50): 1600 µg/kg

Compound: Clc1ccc([C@H]2C[C@@H]3CC[C@H]2N3)cn1 [(-)-EPIBATIDINE]
- ED50 (Mus musculus [1]): 4 µg/kg
- ED50 (Mus musculus [2]; Mus musculus, read-out: ED50): 1 µg/kg
- ED50 (Mus musculus [3]): 6 µg/kg
- ED50 (Mus musculus [4]; Mus musculus, read-out: ED50): 4 µg/kg

Compound: Clc1ccc([C@@H]2C[C@H]3CC[C@@H]2N3)cn1 [(+)-EPIBATIDINE]
- ED50 (Mus musculus [1]): 4 µg/kg
- ED50 (Mus musculus [2]; Mus musculus, read-out: ED50): 1 µg/kg
- ED50 (Mus musculus [3]): 0.6 µg/kg
- ED50 (Mus musculus [4]; Mus musculus, read-out: ED50): 4 µg/kg

Compound: CN1CCC[C@@H]1c1cccnc1 [R-NICOTINE]
- ED50 (Mus musculus [1]): 3900 µg/kg
- ED50 (Mus musculus [2]; Mus musculus, read-out: ED50): 2900 µg/kg
- ED50 (Mus musculus [3]): 8000 µg/kg
- ED50 (Mus musculus [4]; Mus musculus, read-out: ED50): 7600 µg/kg

Compound: c1cc2c(cn1)C1CCC(CC2)N1 (single isomer, unassigned; (-)) [listing 1 of 2 here]
- Activity (Mus musculus [12]): 2%
- AD50 (Mus musculus [5]): 0.8 µg/kg
- AD50 (Mus musculus [6]): 0.07 µg/kg
- Ki [7]: 350 nM
- Activity (Mus musculus [13]): 2%
- Activity (Rattus norvegicus [11]): 23.8%
- Activity (Mus musculus [14]): 10%

Compound: c1cc2c(cn1)C1CCC(CC2)N1 (single isomer, unassigned; (-)) [listing 2 of 2 here]
- inhibition [15]: 50%
- Activity (Mus musculus [16]): Active
- Activity [17]: 93%
- Activity [18]: 0.9%
- Activity [19]: 89%
- Activity [20]: 0%
- Activity (Mus musculus [21]): inactive

Compound: c1cc2c(cn1)C1CCC(CC2)N1 (single isomer, unassigned; (+)) [listing 1 of 2 here]
- Activity (Mus musculus [12]): 8%
- ED50 (Mus musculus [2]): 2000 µg/kg
- Ki [7]: 1.29 nM
- Activity (Rattus norvegicus [22]): 44.5%
- Activity (Mus musculus [13]): 8%
- Activity (Rattus norvegicus [23]): 96%
- Activity (Mus musculus [24]): 0%
- Activity (Mus musculus [25]): 5%
- ED50 (Mus musculus [4]): 2900 µg/kg
- EC50 [26]: 5500 nM
- Activity (Mus musculus [27]): 0%

Compound: c1cc2c(cn1)C1CCC(CC2)N1 (single isomer, unassigned; (+)) [listing 2 of 2 here]
- inhibition [15]: < 50%
- Activity [28]: 10%
- Activity [17]: 101%
- Activity [18]: 13%
- Activity [19]: 117%
- Activity [20]: 28%
- Activity (Mus musculus [21]): inactive
- Activity [26]: 17%
